One series addresses T1, wild-type GBA (Homo sapiens, UniProt P04062).
T1 sequence (P04062 40-536): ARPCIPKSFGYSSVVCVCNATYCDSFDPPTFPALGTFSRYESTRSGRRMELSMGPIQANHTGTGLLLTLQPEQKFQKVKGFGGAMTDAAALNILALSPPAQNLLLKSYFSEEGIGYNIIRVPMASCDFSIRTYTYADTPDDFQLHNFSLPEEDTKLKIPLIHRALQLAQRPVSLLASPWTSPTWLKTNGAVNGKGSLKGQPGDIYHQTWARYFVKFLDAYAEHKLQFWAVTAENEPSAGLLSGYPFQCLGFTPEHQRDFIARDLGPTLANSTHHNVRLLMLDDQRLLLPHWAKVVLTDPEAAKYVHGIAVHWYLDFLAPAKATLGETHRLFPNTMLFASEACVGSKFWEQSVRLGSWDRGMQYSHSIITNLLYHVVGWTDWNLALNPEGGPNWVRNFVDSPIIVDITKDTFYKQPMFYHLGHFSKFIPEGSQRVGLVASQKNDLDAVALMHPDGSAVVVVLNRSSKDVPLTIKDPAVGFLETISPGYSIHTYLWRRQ
In words: In situ stabilization of GBA in wild-type fibroblasts. The class given is cell-based. The note with it: wild-type cells, 100 nM ABP 5 or 100 μM leupeptin, up to 12 days. The procedure, abridged:
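Confluent wild-type skin fibroblasts were cultured 0–12 days with 100 nM red β-epoxide probe, 100 μM leupeptin, or both, with medium refreshed […]. Lysates were made in pH 6.5 phosphate/Triton with protease inhibitors. Without in situ probe, 10 μg protein was labeled 1 h at 37 °C with 100 nM green probe at pH 5.2. Analysis was SDS-PAGE fluorescence, Coomassie staining and anti-GBA (8E4) western blot, then densitometry.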

The target of series [1] is T2, rGBA (Homo sapiens, UniProt P04062, R534H).
T2 sequence (P04062 40-536 R534H): T1 sequence (P04062 40-536) with R495H
The series can be described thus: Thermal stability of rGBA by tryptophan fluorescence decay. Type of series: binding.

Series [2] has as its target T2, rGBA. The series can be described thus: Limited proteolysis of rGBA with trypsin. The note with it: for rGBA remaining intact after tryptic digestion: 90 min of incubation with trypsin.
The test system of another series is wild-type and N370S GBA. The series can be described thus: In situ treatment of fibroblasts with IFG 1 or fluoro 3 for 12 days. The following applies: wild-type and homozygous N370S GBA fibroblasts. The class given is cell-based, human.
The test system of the next series is GBA. The following applies: neutral pH; cited from earlier work.
For a further series, the system named is GBA L444P mutant. The note with it: mice, oral administration; cited from earlier work.
Series [3] can be described thus: Thermal unfolding of free rGBA by circular dichroism. The class given is physicochemical. The note with it: circular dichroism 222 nm. On the technique in general: CD spectra are sensitive to the conformation of chiral molecules.
Series [4] in a line: Time-dependent decay of rGBA activity at 37 °C. The class given is physicochemical.
In series [5] the target is T2, rGBA. The series can be described thus: Tryptophan emission fluorescence spectra of rGBA. The following applies: λEX 295 nm, pH 7.4, free or in complex with inhibitor.

Changes are numbered by the printed parent chain.

As to `CC(=O)N[C@@H](CC(C)C)C(=O)N[C@@H](CC(C)C)C(=O)N[C@H](C=O)CCCNC(=N)N` [leupeptin], the “stabilization of GBA” value at wild-type GBA is on record as “about 3 fold”.

On to `OC[C@H]1CNC[C@@H](O)[C@@H]1O` [IFG 1, isofagomine], for which the “increase of Tm of rGBA” value at rGBA [1] (pH 5.2, saturating inhibitor concentration) is “+5.6 °C”. The “rGBA remaining intact after tryptic digestion” value on rGBA [2] was 50%. Besides, the “concentration at which stabilizing effect became evident” value with wild-type and N370S GBA is on record as “greater than 10 μM”. Besides, in the series on wild-type and N370S GBA (highest concentration tested), the “concentration of maximal stabilizing effect” value came to 100 µM. In addition, the “increase in thermal stability of GBA” value with GBA was 8.7 °C. In addition, in the series with GBA L444P mutant, the “increase of GBA L444P mutant activity” value was “up to 5 fold”.

B1: rGBA: purified recombinant glucocerebrosidase (imiglucerase) from Genzyme (protein, UniProt P04062 40-536, looked up, variant R495H)
Lysosomal acid …: T1 sequence (P04062 40-536) with R495H
modifications: imiglucerase
Turning to B1, the “Tm of rGBA” value with rGBA [1] (pH 5.2, no inhibitor) worked out at 55.2 °C. In addition, the “apparent Tm” value in series [3] (pH 5.2) is 61 °C; in series [3] (pH 7.4), 57 °C. Further, in [4] (pH 5.2, 37 °C), the “activity of rGBA over time” value was “preserved”. The “half-life of rGBA activity” value in series [4] (pH 7.4, 37 °C, residual activity measured at pH 5.2) came out at 30 min. Also, the “rGBA remaining intact after tryptic digestion” value with rGBA [2] is reported as about 10%. In the series with rGBA [2] (pH 5.2, trypsin/rGBA 1/10 (w/w)), the “sensitivity of rGBA to tryptic digestion over 90 min” value is “shows resistance to tryptic digestion”. The “rGBA degraded by trypsin within 60 min” value in the series with rGBA [2] (pH 7.4, trypsin/rGBA 1/10 (w/w)) was “about 40%”. For the same molecule, the “maximum emission of rGBA tryptophan fluorescence” value with rGBA [5] amounted to 336.5 nm.
